Test results from ChEMBL document CHEMBL4359895, “Discovery and biological evaluation of darolutamide derivatives as inhibitors and down-regulators of wild-type AR and the mutants” (Eur J Med Chem, 2019).
pIC50: −log10 of the molar value. Activity calls are given as the source filed them. The calls are words filed in the database; no cut-off is given here.

Columns and labels:
CWR22R = test: Antiproliferative activity against human 22Rv1 expressing AR assessed as reduction in cell viability incubated for 6 days by CCK-8 assay; assay type: functional, cell-based; conditions: 22Rv1, 144 h
Procedure, shortened: (§1)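 Cell proliferation assay run on LNCaP/AR, VCaP, 22Rv1, PC-3 and L-02 cells, with PC-3 and L-02 serving as AR-independent toxicity controls. IC50 fitted in GraphPad Prism 5 as the mean of at least two experiments, each in duplicate. Deviations under 35%.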

VCaP = test: Antiproliferative activity against human VCaP expressing AR assessed as reduction in cell viability incubated for 6 days by CCK-8 assay; assay type: functional, cell-based; conditions: 144 h; procedure, shortened: as §1
LNCaP = test: Antiproliferative activity against human LNCAP expressing AR assessed as reduction in cell viability incubated for 6 days by CCK-8 assay; assay type: functional, cell-based; conditions: 144 h; procedure, shortened: as §1
PC-3 = test: Cytotoxicity against human PC3 assessed as reduction in cell viability incubated for 6 days by CCK-8 assay; assay type: cell-based; conditions: PC-3, 144 h; procedure, shortened: as §1
L02 = test: Cytotoxicity against human L02 assessed as reduction in cell viability incubated for 6 days by CCK-8 assay; assay type: cell-based; conditions: L02, 144 h; procedure, shortened: as §1
[1] = target: T1, Androgen receptor (Homo sapiens) (UniProt P10275); test: Inhibition of AR in human HEK293 cells assessed as decrease in receptor transactivation at 10 uM incubated for 24 hrs by dual luciferase reporter gene assay; assay type: cell-based
T1 sequence (whole entry): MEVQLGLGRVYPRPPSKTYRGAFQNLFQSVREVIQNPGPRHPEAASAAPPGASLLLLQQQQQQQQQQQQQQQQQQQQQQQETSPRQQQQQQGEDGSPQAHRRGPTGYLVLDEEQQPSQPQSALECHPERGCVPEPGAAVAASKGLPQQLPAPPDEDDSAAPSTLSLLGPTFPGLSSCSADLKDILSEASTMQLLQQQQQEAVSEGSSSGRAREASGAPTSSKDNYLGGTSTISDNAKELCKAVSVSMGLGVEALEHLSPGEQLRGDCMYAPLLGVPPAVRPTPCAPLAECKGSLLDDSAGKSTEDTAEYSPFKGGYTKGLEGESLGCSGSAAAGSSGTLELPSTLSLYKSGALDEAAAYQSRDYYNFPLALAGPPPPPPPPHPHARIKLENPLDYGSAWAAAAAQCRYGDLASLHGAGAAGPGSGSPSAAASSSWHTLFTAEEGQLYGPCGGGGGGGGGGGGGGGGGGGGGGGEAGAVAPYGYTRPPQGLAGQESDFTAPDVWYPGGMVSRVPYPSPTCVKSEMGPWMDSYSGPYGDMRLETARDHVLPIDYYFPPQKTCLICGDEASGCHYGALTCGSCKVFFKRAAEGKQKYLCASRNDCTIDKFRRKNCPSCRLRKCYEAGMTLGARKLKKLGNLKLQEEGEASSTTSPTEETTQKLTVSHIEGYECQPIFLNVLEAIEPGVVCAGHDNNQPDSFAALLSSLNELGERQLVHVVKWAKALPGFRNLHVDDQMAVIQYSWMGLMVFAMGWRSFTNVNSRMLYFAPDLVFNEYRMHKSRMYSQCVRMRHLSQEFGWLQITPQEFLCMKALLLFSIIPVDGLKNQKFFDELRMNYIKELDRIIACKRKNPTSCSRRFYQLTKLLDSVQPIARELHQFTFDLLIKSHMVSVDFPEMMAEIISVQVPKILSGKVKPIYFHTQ
Procedure, shortened: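 HEK 293 cells transiently co-transfected with wt-AR expression vector and an androgen-responsive luciferase reporter construct. Cells given 2 nM testosterone plus 10 µM test compound (final concentrations). Read-out by luciferase, mean ± SD, n = 3.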

SMILES	pIC50 (CWR22R)	pIC50 (VCaP)	pIC50 (LNCaP)	pIC50 (PC-3)	pIC50 (L02)	inhibition [1]
C[C@H](Cn1ccc(-c2ccc(C#N)c(Cl)c2)n1)Nc1ncnc2ccccc12	5.01	< 4.52	6.01	–	–	–
C[C@@H](Cn1ccc(-c2ccc(C#N)c(Cl)c2)n1)Nc1cc2ccccc2cn1	4.92	5.80	5.72	–	–	–
CC(Cn1ccc(-c2ccc(C#N)c(Cl)c2)n1)C(=O)Nc1cc[nH]n1 (racemic)	–	< 4.52	< 4.52	< 4.52	–	–
C[C@@H](Cn1ccc(-c2ccc(C#N)c(Cl)c2)n1)Nc1cccc2ccccc12	< 4.52	4.55	6.06	–	–	–
CC(O)c1ccc(C(=O)N[C@@H](C)Cn2ccc(-c3ccc(C#N)c(Cl)c3)n2)cc1 (some centres undefined)	5.04	6.04	5.43	< 4.52	< 4.52	–
C[C@@H](Cn1ccc(-c2ccc(C#N)c(Cl)c2)n1)Nc1ncccn1	4.90	6.32	5.93	< 4.52	< 4.52	–
C[C@@H](Cn1ccc(-c2ccc(C#N)c(Cl)c2)n1)Nc1cccnc1	4.67	< 4.52	6.37	< 4.52	< 4.52	Active
C[C@@H](Cn1ccc(-c2ccc(C#N)c(Cl)c2)n1)NC(=O)c1cc[nH]n1	< 4.52	–	6.00	4.73	< 4.52	–
C[C@@H](Cn1ccc(-c2ccc(C#N)c(Cl)c2)n1)Nc1nccc(Cl)n1	< 4.52	< 4.52	5.85	< 4.52	–	–
CC(Cn1ccc(-c2ccc(C#N)c(Cl)c2)n1)C(=O)Nc1cccc(C(C)O)c1 (racemic)	–	< 4.52	5.38	< 4.52	–	Active
C[C@@H](Cn1ccc(-c2ccc(C#N)c(Cl)c2)n1)Nc1ccc2ncccc2c1	–	< 4.52	4.88	–	–	–
CC(O)c1cc(C(=O)N[C@H](C)Cn2ccc(-c3ccc(C#N)c(Cl)c3)n2)n[nH]1 (some centres undefined)	< 4.52	–	5.78	< 4.52	–	–
CC(=O)c1cc(C(=O)N[C@@H](C)Cn2ccc(-c3cc(F)c(C#N)c(Cl)c3)n2)n[nH]1	< 4.52	–	5.96	< 4.52	4.56	–
C[C@@H](Cn1ccc(-c2ccc(C#N)c(Cl)c2)n1)Nc1ccc2cccnc2c1	5.24	5.49	5.58	4.95	–	–
C[C@@H](Cn1ccc(-c2ccc(C#N)c(Cl)c2)n1)Nc1cncc2ccccc12	–	4.91	5.64	–	–	–
C[C@@H](Cn1ccc(-c2ccc(C#N)c(Cl)c2)n1)Nc1cnc2ccccc2c1	5.22	5.71	5.73	–	–	–
C[C@@H](Cn1ccc(-c2ccc(C#N)c(Cl)c2)n1)Nc1ccccc1	< 4.52	< 4.52	6.15	5.49	4.53	–
C[C@@H](Cn1ccc(-c2ccc(C#N)c(Cl)c2)n1)Nc1cccc2cnccc12	4.67	< 4.52	6.06	–	–	–
CC(=O)c1cccc(NC(=O)C(C)Cn2ccc(-c3ccc(C#N)c(Cl)c3)n2)c1 (racemic)	–	5.53	5.81	< 4.52	–	–
C[C@@H](Cn1ccc(-c2ccc(C#N)c(Cl)c2)n1)Nc1ccc2ccccc2n1	5.10	6.06	5.64	< 4.52	–	–
C[C@@H](Cn1ccc(-c2ccc(C#N)c(Cl)c2)n1)Nc1cccc2cccnc12	< 4.52	< 4.52	6.10	–	–	–
C[C@@H](Cn1ccc(-c2ccc(C#N)c(Cl)c2)n1)Nc1ccncc1	4.94	5.00	5.59	–	–	–
CC(O)c1cccc(C(=O)N[C@@H](C)Cn2ccc(-c3ccc(C#N)c(Cl)c3)n2)c1 (some centres undefined)	4.70	6.05	5.64	< 4.52	–	Active
